sPLA2-III inh – Inhibits HGIII-sPLA2 liposome hydrolysis, primary screen | AID 743126 | QFRET BODIPY PC-A2 liposome hydrolysis, fluorescence | Q9NZ20 | inhibition, % at 12.2 µM | 370,000 tested, 0.56% active;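 active = inhibition above mean plus 3 SD of compounds lying within the high and low control bounds, cut at about 19% in these data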;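 note: 0% = median of test compound wells and 100% = no enzyme DMSO wells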
PLC-beta3 inh – PLC-beta3 (human) inhibition, primary screen | 370,000 tested, 0.18% active | Q01970 | AID 720704 | inhibition, % at 12.2 µM | Purified PLC-beta3, fluorogenic substrate, fluorescence; in the data active = inhibition above about 11%;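 note: 0% = median of compound wells on plate and 100% = full blocker control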
PLC-gamma1 inh – inhibitors of human phospholipase C gamma1 | P19174 | purified PLC-gamma1, fluorogenic substrate, fluorescence | inhibition, % at 12.2 µM | 370,000 tested, 0.84% active
Target sequence (P19174 whole entry, looked up): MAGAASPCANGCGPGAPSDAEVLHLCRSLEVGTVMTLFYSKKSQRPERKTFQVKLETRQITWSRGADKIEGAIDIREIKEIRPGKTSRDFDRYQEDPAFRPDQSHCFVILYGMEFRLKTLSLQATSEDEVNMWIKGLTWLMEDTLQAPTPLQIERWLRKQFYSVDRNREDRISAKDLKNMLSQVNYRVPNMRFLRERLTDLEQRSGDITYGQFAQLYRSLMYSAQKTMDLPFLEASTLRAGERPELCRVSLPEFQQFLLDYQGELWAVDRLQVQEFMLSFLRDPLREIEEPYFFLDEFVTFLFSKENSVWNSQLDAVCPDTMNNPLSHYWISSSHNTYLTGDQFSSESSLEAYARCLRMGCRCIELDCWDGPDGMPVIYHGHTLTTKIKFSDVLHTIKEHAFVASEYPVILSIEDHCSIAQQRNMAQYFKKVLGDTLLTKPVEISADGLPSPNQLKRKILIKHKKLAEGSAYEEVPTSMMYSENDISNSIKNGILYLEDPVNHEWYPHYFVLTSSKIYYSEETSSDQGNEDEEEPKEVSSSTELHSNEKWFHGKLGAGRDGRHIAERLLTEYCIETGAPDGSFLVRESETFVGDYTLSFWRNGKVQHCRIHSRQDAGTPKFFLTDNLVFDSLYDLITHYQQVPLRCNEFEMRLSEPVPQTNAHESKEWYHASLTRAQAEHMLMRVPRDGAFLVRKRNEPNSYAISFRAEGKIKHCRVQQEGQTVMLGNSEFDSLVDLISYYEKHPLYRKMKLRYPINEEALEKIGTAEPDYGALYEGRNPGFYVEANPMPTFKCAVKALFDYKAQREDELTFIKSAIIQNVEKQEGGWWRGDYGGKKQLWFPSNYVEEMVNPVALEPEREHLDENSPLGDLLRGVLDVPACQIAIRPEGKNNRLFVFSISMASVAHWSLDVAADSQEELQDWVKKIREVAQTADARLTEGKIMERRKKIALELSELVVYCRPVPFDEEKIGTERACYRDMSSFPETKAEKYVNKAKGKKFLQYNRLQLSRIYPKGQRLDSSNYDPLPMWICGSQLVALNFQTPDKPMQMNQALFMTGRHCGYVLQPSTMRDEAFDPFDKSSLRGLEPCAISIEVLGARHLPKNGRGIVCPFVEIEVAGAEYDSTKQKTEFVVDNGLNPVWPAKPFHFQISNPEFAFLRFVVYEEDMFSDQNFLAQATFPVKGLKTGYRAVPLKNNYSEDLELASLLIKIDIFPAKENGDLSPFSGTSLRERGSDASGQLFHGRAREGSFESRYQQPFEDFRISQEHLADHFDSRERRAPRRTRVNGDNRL
TbMetRS inhib – Trypanosoma brucei MetRS inhibition | AID 624268 | inhibition, % at 11.9 µM | purified T. brucei MetRS, ATP depletion, Kinase-Glo luminescence | 360,000 tested, 0.4% active;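 active = inhibition above a per-plate cutoff of the control wells' mean inhibition plus 3 SD, cut at about 5.5% in these data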;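 note: 0% = DMSO wells median and 100% = median of wells with control inhibitor compound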
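Test system: purified T. brucei MetRS enzyme. Also added: ATP, methionine and E. coli bulk tRNA substrates. Compound: 11.9 µM single point. Schedule: 15 min enzyme-compound preincubation, 2 h reaction, 10 min detection, 25 °C. Signal: luciferase luminescence of residual ATP, Kinase-Glo. Evaluation: percent inhibition versus plate control medians. Controls: DMSO wells, low control.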
PLCgamma1 ctr – PLC-gamma1 inhibition, counter-screen for PLC-beta3 hits. inhibition, % at 12.3 µM. 3,300 tested, 3.1% active. purified PLC-gamma1, fluorogenic substrate, fluorescence. shares compounds with PLC-gamma1 inh
PLCbeta3 conf – confirmation of human PLC-beta3 inhibitors; shares compounds with PLC-gamma1 inh; purified PLC-beta3, fluorogenic substrate fluorescence; inhibition, % at 12.3 µM; 3,300 tested, 1% active; AID 743261; in the data active = inhibition above about 11%
* = called active by the depositor; / = no result shown. Most compounds without a hit are left out; they make up all but 1.9% or so of the library. Cut-off read from the data, not from the text of the source, unless noted: active = inhibition above about 9.5%; inactive = the rest.

SMILES	sPLA2-III inh	PLC-beta3 inh	PLC-gamma1 inh	TbMetRS inhib	PLCgamma1 ctr	PLCbeta3 conf
Clc1ccc(C2CSc3c4ncnc-4ncn32)cc1 (stereo not given)	-16	3	11*	0	-8	-1
O=C(O)CC(NC(=O)C12CC3CC(CC(C3)C1)C2)c1cc([N+](=O)[O-])ccc1Cl (stereo not given)	9	6	13*	-1	-5	-4
COc1ccc(-c2noc3c2-c2nc(-c4ccccc4C)sc2CC3)cc1	0	0	0	/	/	/
COc1ccccc1C(=O)N(C)c1nnc(-c2ccccc2)s1	6	4	9.7*	-1	-1	2
CC(C)(C)c1ccc(C(=O)Nc2cc(Cl)c(F)cc2C(=O)O)cc1	-7	-7	-1	/	/	/
CC(C)[C@H](NC(=O)c1ccccc1)C(=O)OCc1nnc(-c2ccccc2)o1	7	-5	12*	-1	-3	-1
COc1ccccc1NC(=O)C(=N\O)/C(C)=N/O	-5	4	11*	0	-6	0
CN1CCN(C(=S)Nc2ccc(Cl)cc2Cl)CC1	1	2	10*	-1	0	3
O=C(NCC1CCCO1)c1cnn2c1NC(c1ccccc1)CC2C(F)(F)F (stereo not given)	-3	10	12*	0	-8	-7
COc1ccc(NC(=O)Nc2ccc3c(c2)C(=O)N([C@H](C)CO)C[C@H](C)[C@@H](CN(C)S(=O)(=O)c2cccs2)O3)cc1	-20	4	11*	0	-4	-2
Cc1cccc(C(=O)NC(=S)NNC(=O)COc2ccc(Cl)cc2)c1	-8	-5	1	0	/	/
CCOc1ncnc2c1sc1nc3c(cc12)COC(C)(C)C3	8	2	10*	0	-4	-1
CCOC(=O)C(CNc1ccc(OCc2ccccc2)cc1)NC(=O)c1ccccc1 (stereo not given)	-2	0	0	/	/	/
CCCNC(=O)COC(=O)CCC(=O)c1ccc(F)cc1	6	7	9.8*	-1	-2	-7
O=C1NC[C@@H](Cc2ccc(O)cc2)N(CCc2cc(C(F)(F)F)cc(C(F)(F)F)c2)C1=O	-11	11*	6	-1	4	3
O=C(N/N=C/c1cccnc1)c1ccc([N+](=O)[O-])cc1	12	5	16*	0	-2	2
O=C(COC(=O)c1cc(Cl)ccc1[N+](=O)[O-])Nc1cccc2ccccc12	-7	1	-9	0	/	/
Fc1ccc(Cn2ccc3ccc(-c4ccc5ccn(Cc6ccc(F)cc6)c5c4)cc32)cc1	2	-75	-62	/	/	/
CCCC/C=C1/[C@H](CC)N(C)C2=N[C@@H](c3ccccc3)CC(=O)N21	6	3	1	/	/	/
COc1ccc(CCNC(=O)c2cc3ccccn3n2)cc1	1	1	0	/	/	/
CCOC(=O)c1cnn(-c2ccccc2)c1N	-3	1	2	-1	/	/
CCOC(=O)[C@]12CCCCC/C=C\1N(CCc1ccc(Cl)cc1)C(=O)[C@H]2CC(=O)N1CCCCC1	0	-1	-1	/	/	/
Cc1ccc(C)c(NC2CCCCC2NS(=O)(=O)c2ccccc2)c1 (stereo not given)	-1	-4	0	-1	/	/
Cc1ccc(S(=O)(=O)N2CCOCC2)cc1NC(=O)c1cc2ccccc2oc1=O	-3	-3	10*	0	-4	1
Cc1ccc(CN2CCN(/N=C/c3ccc(C(F)(F)F)cc3)CC2)cc1	10	10	10*	0	-4	-1
SMILES	sPLA2-III inh	PLC-beta3 inh	PLC-gamma1 inh	TbMetRS inhib	PLCgamma1 ctr	PLCbeta3 conf
Cc1c(C(=O)N/N=C/c2cccs2)nnn1-c1nonc1N	2	2	12*	0	-1	5
CC1=CC2=NC(=O)/C(=C\c3ccc(OC(=O)c4ccco4)cc3)C(=N)N2O1	-24	12*	9	0	-2	0
C[C@@H]1[C@H](O)[C@@H](C)/C=C/C=C/C=C/C=C/C=C/C=C/C=C/[C@H](OC2O[C@H](C)[C@@H](O)[C@H](N)[C@@H]2O)C[C@@H]2O[C@](O)(C[C@@H](O)C[C@@H](O)[C@H](O)CC[C@@H](O)C[C@@H](O)CC(=O)O[C@H]1C)C[C@H](O)[C@H]2C(=O)O (stereo not given in full)	-68	-147	-109	/	/	/
Cc1ccc(C(=O)OCC(=O)Nc2ccccc2C(F)(F)F)cc1S(=O)(=O)N1CCCCC1	-10	-4	9.8*	0	3	5
COc1ccc(Nc2ccnc3ccccc23)cc1	-8	3	0	-1	/	/
CC(=O)Nc1ccc(CNc2nc(NCC3CC3)nc3ccsc23)cc1	-13	4	5	0	/	/
C=C(C)Cn1c(SCC(=O)N/N=C(\C)c2ccc([N+](=O)[O-])cc2)nnc1-c1ccc(Br)cc1	-2	11*	10*	/	2	3
O=C(Nc1ccccc1C(F)(F)F)C1CCCC1	5	1	5	-1	/	/
Cn1c(SCC(=O)c2c(N)n(C)c(=O)n(C)c2=O)nnc1-c1ccccc1	3	3	15*	0	-6	-1
Cc1noc(C)c1NC(=O)NC(c1ccccc1)c1ccccc1	-1	-6	10*	-2	6	2
S=c1nc(C23CC4CC(CC(C4)C2)C3)[nH][nH]1	-15	7	12*	0	-3	1
Cc1ccc(S(=O)(=O)CCC(=O)N(CCCN2CCOCC2)c2nc3ccccc3s2)cc1	-7	0	13*	0	-6	-7
CC1CN(C(=S)NC(=O)c2ccccc2)CC(C)O1 (stereo not given)	-1	-4	1	0	/	/
COc1ccc(-c2noc3c2-c2nc(-c4ccc(Br)cc4)sc2CC3)cc1	3	3	14*	0	-10	-7
Clc1ccc(/C=N/N2CCCCC2)cc1	17	2	5	-1	/	/
C=CCCC1CN(Cc2ccc(OC)cc2)S(=O)(=O)c2c(cccc2N(C)S(=O)(=O)c2ccc(C)cc2)O1 (stereo not given)	3	0	2	/	/	/
CC1CCN(CCOCCOc2ccc(Cl)cc2Br)CC1	-20	6	5	0	/	/
Cc1cc(N2CCN(C(=O)Oc3ccc(-c4ccccc4)cc3)CC2)c2ccccc2n1	-2	-3	-2	/	/	/
COc1ccc(-c2cc(C(F)(F)F)nc(N3CCCCCC3)n2)cc1	0	0	0	-1	/	/
CC(C)(C)OC(=O)n1cc(-c2ccccc2)c2c(-c3ccccc3)c(O)ccc21	-15	-2	1	/	/	/
CCOC(=O)c1c(CC(C)C)csc1NC(=O)C(C)C	2	2	3	-1	/	/
N/C(=N\NS(=O)(=O)c1ccc(Cl)cc1)c1ccccn1	11	3	10*	0	-3	-3
Cc1cc(-n2c(C)cc(C(=O)CSc3nnc4sc5ccccc5n34)c2C)no1	10	11*	4	0	-5	-3
CN1CCN(c2oc(COc3ccc(-c4ccccc4)cc3)nc2C#N)CC1	-43	6	11*	-1	-9	-5
O=C(C[n+]1cc(-c2ccccc2)n2c1CCC2)Nc1nc(-c2ccc(F)cc2)cs1	-6	0	4	-1	/	/
Cc1cc(C)nc(NC(=O)c2csnn2)c1	3	-3	-4	0	/	/
COc1cccc2c1C(=O)C=C(C)C2=O	6	-25	-31	0	/	/

Source: PubChem BioAssay (The Scripps Research Institute Molecular Screening Center)
